Test results published in ChEMBL document CHEMBL3297702, “Improving photodynamic inactivation of bacteria in dentistry: highly effective and fast killing of oral key pathogens with novel tooth-colored type-II photosensitizers” (J Med Chem, 2014).

Experiments:
Enterococcus faecalis [1] = test: Toxicity in Enterococcus faecalis ATCC 29212 assessed as reduction of log10 CFU at 1 to 250 uM incubated for 10 secs under dark condition measured after 24 hrs by agar plating method; type: organism-based; details: in vivo
Outline: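 Dark controls. Overnight BHI cultures (EF, SM, AN aerobic; AA anaerobic; 37 °C) were washed into PBS at 10^7–10^8 cells/mL. They were mixed 1:1 with photosensitizer at final 0–250 µM and incubated 10 s, 7.5 min or 15 min, then kept in the dark for 20, 40 or 120 s. Tenfold dilutions were plated: EF on Mueller-Hinton agar, aerobic 24 h; SM on BHI agar, aerobic 48 h; AN on blood agar, aerobic 48 h; AA on BHI agar, anaerobic 48 h; all at 37 °C. CFU were compared with untreated controls; medians of three independent experiments in triplicate.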

[2] = Induction of singlet oxygen generation measured over 20 mins by luminescence assay; type: physicochemical
[3] = Photobleaching of the compound irradiated with laser energy at 405 nm for 5 mins; type: physicochemical; set-up: dose or concentration left out as unconfirmed
[4] = Octanol-water partition coefficient, log P of the compound at 1 x 10^-4 mol at room temperature after 10 mins by UV/vis spectroscopic analysis; type: physicochemical
Enterococcus faecalis [5] = test: Photodynamic inactivation of Enterococcus faecalis ATCC 29212 assessed as reduction of log10 CFU at 1 uM incubated prior to irradiation with 25 j/cm'2 for 20 secs measured after 24 hrs by agar plating method (reference value: <1 no unit); type: functional
Outline: (§1)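 E. faecalis ATCC 29212, aerobic overnight BHI culture at 37 °C, was harvested at stationary phase and suspended in PBS at 10^7–10^8 bacteria/mL. It was mixed 1:1 with PS to 0–250 µM final, held 10 s, then illuminated (1260 ± 50 mW/cm2) or kept dark. Dilutions were plated on Mueller-Hinton agar, aerobic 37 °C 24 h, CFU counted. Medians of three independent triplicate experiments, referred to untreated controls.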

Enterococcus faecalis [6] = test: Photodynamic inactivation of Enterococcus faecalis ATCC 29212 assessed as reduction of log10 CFU at 1 uM incubated prior to irradiation with 150 j/cm'2 for 120 secs measured after 24 hrs by agar plating method (reference value: <1 no unit); type: functional; outline: as §1
Enterococcus faecalis [7] = test: Photodynamic inactivation of Enterococcus faecalis ATCC 29212 assessed as reduction of log10 CFU at 1 uM incubated prior to irradiation with 50 j/cm'2 for 40 secs measured after 24 hrs by agar plating method (reference value: <1 no unit); type: functional; outline: as §1
Enterococcus faecalis [8] = test: Photodynamic inactivation of Enterococcus faecalis ATCC 29212 assessed as reduction of log10 CFU at 5 uM incubated prior to irradiation with 25 j/cm'2 for 20 secs measured after 24 hrs by agar plating method (reference value: <1 no unit); type: functional; outline: as §1
Enterococcus faecalis [9] = test: Photodynamic inactivation of Enterococcus faecalis ATCC 29212 assessed as reduction of log10 CFU at 5 uM incubated prior to irradiation with 50 j/cm'2 for 40 secs measured after 24 hrs by agar plating method (reference value: <1 no unit); type: functional; outline: as §1
Enterococcus faecalis [10] = test: Photodynamic inactivation of Enterococcus faecalis ATCC 29212 assessed as reduction of log10 CFU at 5 uM incubated prior to irradiation with 150 j/cm'2 for 120 secs measured after 24 hrs by agar plating method (reference value: <1 no unit); type: functional; outline: as §1
Enterococcus faecalis [11] = test: Photodynamic inactivation of Enterococcus faecalis ATCC 29212 assessed as reduction of log10 CFU at 10 uM incubated prior to irradiation with 25 j/cm'2 for 20 secs measured after 24 hrs by agar plating method (reference value: <1 no unit); type: functional; outline: as §1
Enterococcus faecalis [12] = test: Photodynamic inactivation of Enterococcus faecalis ATCC 29212 assessed as reduction of log10 CFU at 10 uM incubated prior to irradiation with 50 j/cm'2 for 40 secs measured after 24 hrs by agar plating method (reference value: <1 no unit); type: functional; outline: as §1
Enterococcus faecalis [13] = test: Photodynamic inactivation of Enterococcus faecalis ATCC 29212 assessed as reduction of log10 CFU at 10 uM incubated prior to irradiation with 150 j/cm'2 for 120 secs measured after 24 hrs by agar plating method (reference value: <1 no unit); type: functional; outline: as §1
Enterococcus faecalis [14] = test: Photodynamic inactivation of Enterococcus faecalis ATCC 29212 assessed as reduction of log10 CFU at 100 uM incubated prior to irradiation with 25 j/cm'2 for 20 secs measured after 24 hrs by agar plating method (reference value: <1 no unit); type: functional; outline: as §1
Enterococcus faecalis [15] = test: Photodynamic inactivation of Enterococcus faecalis ATCC 29212 assessed as reduction of log10 CFU at 100 uM incubated prior to irradiation with 50 j/cm'2 for 40 secs measured after 24 hrs by agar plating method (reference value: <1 no unit); type: functional; outline: as §1
Enterococcus faecalis [16] = test: Photodynamic inactivation of Enterococcus faecalis ATCC 29212 assessed as reduction of log10 CFU at 100 uM incubated prior to irradiation with 150 j/cm'2 for 120 secs measured after 24 hrs by agar plating method (reference value: <1 no unit); type: functional; outline: as §1
Leishmania donovani = test: Leishmanicidal activity against promastigote stage of Leishmania donovani MHOM/SD/00/1S-2D after 2 hrs by MTT assay; type: functional, organism-based
Leishmania infantum = test: Leishmanicidal activity against amastigote stage of Leishmania infantum MCAN/ES/89/IPZ229/1/89 after 2 hrs by MTT assay; type: functional, organism-based; details: MCAN/ES/89/IPZ229/1/89, 2 h

Row | Compound | Activity (Enterococcus faecalis [1]) | Activity [2] | Stability [3] | logP at 10 min [4] | log10cfu (Enterococcus faecalis [5]) | log10cfu (Enterococcus faecalis [6]) | log10cfu (Enterococcus faecalis [7]) | log10cfu (Enterococcus faecalis [8]) | log10cfu (Enterococcus faecalis [9]) | log10cfu (Enterococcus faecalis [10]) | log10cfu (Enterococcus faecalis [11]) | log10cfu (Enterococcus faecalis [12]) | log10cfu (Enterococcus faecalis [13]) | log10cfu (Enterococcus faecalis [14]) | log10cfu (Enterococcus faecalis [15]) | log10cfu (Enterococcus faecalis [16]) | EC50 (Leishmania donovani) [µg/mL] | EC50 (Leishmania infantum) [µg/mL]
1 | CC(c1ccccc1)[N+](C)(C)CC1=Cc2cccc3cccc(c23)C1=O.[Cl-] (stereo unspecified) | Non-toxic | Active | Unstable | -0.1 | <1 | <3 | <1 | <3 | <3 | >6 | <3 | <3 | >6 | >6 | >6 | >6 | – | –
2 | O=C1C(O)=Cc2cccc3ccc(-c4ccccc4)c1c23 | – | Active | Unstable | – | – | – | – | – | – | – | – | – | – | – | – | – | < 60 | < 60
3 | CCCC[N+](C)(C)CC1=Cc2cccc3cccc(c23)C1=O.[Cl-] | Non-toxic | Active | Unstable | -0.8 | <1 | <3 | <1 | <1 | <3 | 3 | <3 | <3 | >6 | >6 | >6 | >6 | – | –
4 | O=C1C(CCl)=Cc2cccc3cccc1c23 | – | – | – | 1.3 | – | – | – | – | – | – | – | – | – | – | – | – | – | –
5 | COC1=Cc2cccc3ccc(-c4ccccc4)c(c23)C1=O | – | Active | Unstable | – | – | – | – | – | – | – | – | – | – | – | – | – | < 60 | < 60
